This is an account of results in publication PMC11635510 (ACS Omega, 2024).

One data set deals with GSK-3α mRNA. The data set is described as follows: GSK-3α mRNA level by quantitative PCR in SH-SY5Y. Type of data set: cell-based. Particulars: 25 μM. The method in brief:
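Cells were exposed to test compound at 25 μM. Total RNA was extracted with RNX-plus reagent following the manufacturer's protocol, and transcript levels were then quantified by real-time PCR.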

Data set [1] concerns the target T1, BChE (Homo sapiens, UniProt P06276). The data set is described as follows: biochemical. Type of data set: biochemical. Particulars: for fold better BChE inhibitory activity in comparison with positive control: vs donepezil (positive control).
A further data set relates to GSK-3β mRNA. The data set is described as follows: GSK-3β mRNA level by quantitative PCR in SH-SY5Y. Type of data set: cell-based.
Data set [2] addresses T2, AChE (Homo sapiens, UniProt P22303). The data set is described as follows: biochemical.
Data set [3] deals with SH-SY5Y neuroblastoma cell line. The data set is described as follows: Toxicity assay on SH-SY5Y. Format: cell-based. Particulars: concentrations below 50 μM; 72 h; MTT. The method in brief: (§1)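 SH-SY5Y cells were cultured in DMEM/F12 with 15% fetal bovine serum, 100 units/mL penicillin and 100 μg/mL streptomycin. Viability was read by MTT after 72 h exposure to test compound. Results are mean ± SEM of five independent experiments, each in triplicate; p < 0.05 was taken as significant.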

Data set [4] in a line: Toxicity assay on SH-SY5Y. Format: cell-based. Particulars: human, SH-SY5Y neuroblastoma cells. The method in brief:
as §1

Data set [5] has as its target T1, BChE. The data set is described as follows: Enzyme kinetic study. Format: biochemical. Summed up:
(§2)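 Inhibition type and Km taken from Lineweaver–Burk double-reciprocal plots. Ki derived from secondary plots of line slope versus inhibitor concentration and of 1/Vmax versus inhibitor concentration. Cholinesterase activity was measured by a modified Ellman method.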

The target of data set [6] is T2, AChE. The data set is described as follows: Enzyme kinetic study. Format: biochemical. The method in brief:
as §2

Each structure is given as a SMILES string. Entries after “also recorded” stand apart in the source; their conditions may differ.

The IC50 is the point on the concentration scale where inhibition reaches its midpoint. By viability is commonly meant the share of living cells, or the viability signal relative to a control. The low end stands for more harm to the cells, the high end for less harm to the cells. For orientation: Ki means the equilibrium dissociation constant of an inhibitor or competing ligand from its target. High values mean weaker binding, low ones tighter binding. Usually inhibition stands for how much of the control response was suppressed.

T2 sequence (P22303 32-614): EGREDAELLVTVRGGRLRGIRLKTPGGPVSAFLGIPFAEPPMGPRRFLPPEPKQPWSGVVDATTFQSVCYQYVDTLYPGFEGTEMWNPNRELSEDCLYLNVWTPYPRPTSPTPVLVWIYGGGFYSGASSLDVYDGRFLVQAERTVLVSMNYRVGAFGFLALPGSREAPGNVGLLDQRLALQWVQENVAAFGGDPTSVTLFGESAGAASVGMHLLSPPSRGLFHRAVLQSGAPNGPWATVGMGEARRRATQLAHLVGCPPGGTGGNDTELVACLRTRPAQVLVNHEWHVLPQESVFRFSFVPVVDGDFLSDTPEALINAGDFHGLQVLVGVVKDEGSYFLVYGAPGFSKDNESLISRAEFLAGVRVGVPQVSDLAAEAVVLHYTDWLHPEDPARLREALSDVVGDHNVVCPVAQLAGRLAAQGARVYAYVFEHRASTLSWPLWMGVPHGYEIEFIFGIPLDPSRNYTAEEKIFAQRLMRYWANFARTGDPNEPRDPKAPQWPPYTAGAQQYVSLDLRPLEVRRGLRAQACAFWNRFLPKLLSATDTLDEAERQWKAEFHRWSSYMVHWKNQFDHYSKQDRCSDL
T1 sequence (P06276 29-602, species assumed): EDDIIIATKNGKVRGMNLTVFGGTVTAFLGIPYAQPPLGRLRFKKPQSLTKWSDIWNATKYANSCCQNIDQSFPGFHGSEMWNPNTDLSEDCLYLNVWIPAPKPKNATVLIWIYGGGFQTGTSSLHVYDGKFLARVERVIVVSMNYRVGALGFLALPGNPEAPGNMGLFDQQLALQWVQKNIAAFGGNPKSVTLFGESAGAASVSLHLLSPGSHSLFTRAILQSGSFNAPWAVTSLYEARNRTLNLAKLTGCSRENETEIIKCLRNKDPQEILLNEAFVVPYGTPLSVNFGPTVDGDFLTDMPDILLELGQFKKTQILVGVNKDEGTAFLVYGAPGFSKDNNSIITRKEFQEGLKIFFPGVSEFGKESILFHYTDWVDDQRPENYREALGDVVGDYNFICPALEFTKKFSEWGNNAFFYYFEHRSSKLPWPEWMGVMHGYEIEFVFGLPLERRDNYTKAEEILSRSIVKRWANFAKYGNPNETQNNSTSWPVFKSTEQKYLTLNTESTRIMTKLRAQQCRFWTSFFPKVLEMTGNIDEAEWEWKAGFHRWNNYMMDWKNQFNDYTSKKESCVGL

On to `O=C(NCc1ccc[n+](Cc2cccc(F)c2)c1)c1ccc(CN2C(=O)c3ccccc3C2=O)cc1.[Cl-]` [Compound 7c], for which the “effect on the mRNA level of GSK3α” value in the data set with GSK-3α mRNA is “no noticeable effect”. The IC50 on BChE [1] stood at 80 ± 10 nM; at AChE [2] it was 3980 ± 210 nM. In addition, on BChE [1], the “fold better BChE inhibitory activity in comparison with positive control” value was determined as 132 fold. In addition, in the data set with GSK-3β mRNA (25 μM), the “reduction of GSK-3β mRNA level” value was 25%. Moreover, the “mRNA level of GSK-3β” value in the data set on GSK-3β mRNA (25 μM, relative to control group) is around 75%. Further, in the data set on GSK-3β mRNA (SH-SY5Y, compared to control group), the “effect on mRNA level of GSK-3β (in words)” value is “decreased; also recorded: could reduce the mRNA level of GSK-3β”. In data set [3], the “toxicity on SH-SY5Y at fewer concentrations” value was “did not exhibit any toxicity”. In data set [4], this compound came in with a viability at 72 h, 50 µM of around 80%. At BChE [5], the Ki worked out at 130 nM. The inhibition mode result on BChE [5] (Lineweaver-Burk plot, BChE) was “mixed-type inhibition mode; also recorded: mixed inhibitor”.
The compound `O=C(NCc1ccc[n+](Cc2ccc(Br)cc2)c1)c1ccc(CN2C(=O)c3ccccc3C2=O)cc1.[Br-]` [Compound 7j] came in with an IC50 against AChE [2] of 260 ± 70 nM. The same compound registered a Ki on AChE [6] of 940 nM. On AChE [6] (1/Vmax vs inhibitor concentration, AChE), the “secondary inhibition constant (Kis)” value came out at 4.29 µM. Also, on AChE [6] (Lineweaver-Burk plot, AChE), the inhibition mode entry was “mixed mode of inhibition; also recorded: mixed-type inhibition pattern”.
`CC[n+]1cccc(CNC(=O)c2ccc(CN3C(=O)c4ccccc4C3=O)cc2)c1` [Compound 7q] displayed an IC50 on BChE [1] of 490 ± 40 nM. Besides, the inhibition at 50 µM at AChE [2] (read-out: AChE % inhibition at 50 μM) turned out to be 33.6 ± 2.9%.
`CCCCC[n+]1cccc(CNC(=O)c2ccc(CN3C(=O)c4ccccc4C3=O)cc2)c1` [Compound 7p]: the IC50 at BChE [1] came out at 18600 ± 1210 nM; against AChE [2], 6290 ± 760 nM.
Taken in the same sequence, the figures for `O=C(NCc1ccc[n+](Cc2ccc([N+](=O)[O-])cc2)c1)c1ccc(CN2C(=O)c3ccccc3C2=O)cc1` [Compound 7l] were 20400 ± 2550 nM and 5060 ± 2400 nM.
The matching figures for `O=C(NCc1ccc[n+](Cc2ccc(F)cc2)c1)c1ccc(CN2C(=O)c3ccccc3C2=O)cc1` [Compound 7d]: 330 ± 10 nM and 11100 ± 1290 nM.
The matching figures for `O=C(NCc1ccc[n+](Cc2cccc(Br)c2)c1)c1ccc(CN2C(=O)c3ccccc3C2=O)cc1` [Compound 7i]: 150 ± 10 nM and 2100 ± 490 nM.
Turning to `O=C(NCc1ccc[n+](Cc2ccccc2F)c1)c1ccc(CN2C(=O)c3ccccc3C2=O)cc1` [Compound 7b], the IC50 at BChE [1] was determined as 310 ± 20 nM; on AChE [2], 1190 ± 450 nM.
Turning to `O=C(NCc1ccc[n+](Cc2cccc(Cl)c2)c1)c1ccc(CN2C(=O)c3ccccc3C2=O)cc1` [Compound 7f], the IC50 came to 560 ± 190 nM on BChE [1] and 2660 ± 880 nM against AChE [2].
Regarding `O=C(NCc1ccc[n+](Cc2ccccc2)c1)c1ccc(CN2C(=O)c3ccccc3C2=O)cc1.[Br-]` [Compound 7a], at BChE [1], inhibition was half-maximal at 320 ± 60 nM (IC50) and the “fold better BChE inhibitory activity in comparison with positive control” value was “around 33 fold”. 9710 ± 830 nM corresponded to half-maximal inhibition on AChE [2] (IC50).
